# Only some compounds are listed: those with a hit (about 2% of all), similar ones and a draw of the others.
# ARNT-TACC3 inh: disruptors of human ARNT/TACC3 interaction; Q9Y6A5; AlphaScreen His-ARNT PAS-B/GST-TACC3 binding, luminescence; TACC3 fragment carries E629A point mutation; inhibition, % at 9.99 µM; hit rate 0.66% among 390,000; AID 623870;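 active = mean inhibition of replicates at least 50% and at least half of replicates each reaching 50%; inconclusive = half or more replicates reach 50% but mean below 50%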;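 also: 0% = complete ARNT plus TACC3 wells and 100% = ARNT alone without TACC3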
# T cruzi repl: T. cruzi replication inhibition; T. cruzi beta-gal in NIH3T3, luminescence, 90 h; inhibition, % (test concentration not listed); hit rate 1.4% among 300,000; AID 1885;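 active = mean inhibition across valid replicates above about 55%, limit read from the data; inconclusive = mean below that limit but half or more replicates reach it; inactive = mean below it, under half of replicates reach it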;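 also: signal also drops with host cell toxicity which is not excluded here; 0% = plate median of DMSO wells and 100% = zero luminescence signal; higher percent means less beta-gal luminescence so fewer parasites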
#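 System: NIH/3T3 fibroblasts plus reporter T. cruzi. Medium: DMEM plus 2% FBS. Probe or stimulus: 5000 reporter trypomastigotes per well. Compound: single 50 nL compound addition per well in DMSO. Incubation: co-culture of at least 90 h after 3 h attachment. Detection: GalScreen β-gal luminescence, detergent lysis, 60 min. Evaluation: parasite load inhibition, %.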
# AI-2 QS modul: modulators of Vibrio harveyi AI-2 quorum sensing system | Vibrio harveyi JMH597 AI-2 luminescence/OD600 ratio, 9 h; stronger effect = lower value; strain lacks LuxN and CqsS sensors; 0 = neutral-control median | activity change, % at 7.5 µM | hit rate 0.4% among 300,000 | AID 2094; in the data active = activity change below about -75%, passing the limit was not always enough; inconclusive = no clear call, values can overlap the other calls;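 also: luminescence divided by OD600 gain over 9 h not by final OD600 alone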
# HIF act: HIF pathway transcriptional activation | U2OS HRE-luciferase reporter, luminescence; normalized: DMSO 0%, desferrioxamine 100% | hit rate 0.32% among 300,000 | AID 1910 | activation, % at 7.5 µM (by protocol);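 active = mean activation of at least 10% of the iron chelator positive control signal, with at least half of replicates also reaching 10%; inconclusive = mean and replicate majority disagree about reaching 10%; inactive = mean and most replicates under 10%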
# * hit, by the source's call; u = inconclusive; x = not tested or not shown.
SMILES,ARNT-TACC3 inh,T cruzi repl,AI-2 QS modul,HIF act
NC(=O)CSc1nnc(-c2ccccn2)n1N,45*,-7,19,-1
Cc1nn(C(C)C)c(C)c1CN1CCC(C(=O)Nc2cccc(-c3cccc(F)c3)c2)CC1,5,55*,2,-1
CCCNC(=O)c1cc2c(c(-c3cccc(-c4cccc(OC)c4)c3)n1)[C@@H](CCO)N([S@](=O)C(C)(C)C)C2,12,x,x,x
COCCN(CCOC)S(=O)(=O)c1ccc(C(=O)Nc2nnc(COC)o2)cc1,32,1,18,0
O=c1nccc(Nc2ccccc2)[nH]1,4,12,9,-1
O=C1C=CC(=O)N1CCNc1ncc(C(F)(F)F)cc1Cl,-12,57*,4,0
COc1cccc(NC(=O)N[C@H]2C=C[C@@H](CC(=O)N3CCN(C)CC3)O[C@@H]2CO)c1,-3,x,x,x
C[C@H](CO)N1C[C@H](C)[C@@H](CN(C)C(=O)Cc2ccccc2)OCCCC[C@H](C)Oc2ccc(NC(=O)c3ccccc3)cc2C1=O,-6,x,x,x
O=C(N[C@@H]1C=C[C@H](CC(=O)N2CCN(c3ccccc3)CC2)O[C@H]1CO)c1ccncc1,-5,x,x,x
N=c1n(Cc2ccccc2)c2ccccc2n1CC(O)COc1ccccc1 (stereo not given),1,8,23,0
COc1ccc(S(=O)(=O)Nc2ccc3c(c2)C(=O)N([C@H](C)CO)C[C@H](C)[C@H](CN(C)C(=O)c2ccccc2)OCCCC[C@@H](C)O3)cc1,-8,x,x,x
CCCSC1=C(C#N)C(c2ccc(O)c(OC)c2)CC(=O)N1 (stereo not given),5,-2,9,0
CNC[C@H]1OCCCC[C@@H](C)Oc2ccc(NC(=O)Nc3ccc4c(c3)OCO4)cc2C(=O)N([C@H](C)CO)C[C@H]1C,6,x,x,x
Cc1ccc(NC2=CC(=O)C(=O)c3ccccc32)cc1,5,-7,12,-7
C=CCOc1c(Cl)cc(CNc2ccc(C)c(Cl)c2)cc1OC,x,55*,7,2
COc1ccccc1/C=C/C(=O)NCC(=O)N/N=C/c1ccccc1[N+](=O)[O-],x,61*,3,0
Cc1cccc(NC(=O)c2nc[nH]c2C(=O)N[C@@H](CCCCNC(=O)OC(C)(C)C)C(=O)OC(C)(C)C)c1,3,62*,1,-1
CCC(=O)N(C)C[C@H]1Oc2cc(C#CCN(C)C)ccc2S(=O)(=O)N([C@H](C)CO)C[C@@H]1C,-18,x,x,x
COc1ccccc1NC(=O)NCCCN1CCN(c2cccc(Cl)c2)CC1,48*,12,-31,-1
COC(=O)c1[nH]c2cc(C)ccc2c1NC(=O)CN1CCCc2ccccc21,1,59*,26,1
O=[N+]([O-])c1ccc(-c2ccc(C=Nc3cccc4ccccc34)o2)cc1,5,-13,38,2
COc1ccc(NC(=O)N(C)C[C@@H]2Oc3c(NS(C)(=O)=O)cccc3C(=O)N([C@@H](C)CO)C[C@@H]2C)cc1,-2,x,x,x
CC(C)(C)c1ccc(C2CC2C(=O)N/N=C\c2ccc[nH]2)cc1 (stereo not given),16,60*,-67,0
COc1cc(CN2CCCC(C(=O)c3ccccc3SC)C2)cc(OC)c1 (stereo not given),12,68*,-3,0
CCOc1ccc(-n2c(C)cc(/C=N/NC(=O)C(N)=O)c2C)cc1,11,7,14,0
SMILES,ARNT-TACC3 inh,T cruzi repl,AI-2 QS modul,HIF act
O=C(Nc1ccccc1C(=O)Nc1nnc(C(F)(F)F)s1)c1ccccc1,-6,59*,20,0
Oc1ccc(/C=N/n2c(-c3ccco3)csc2=Nc2cccnc2)c(O)c1,64*,4,13,0
COc1ccc(-c2nnc(NC(=O)c3ccc(S(=O)(=O)N(C)CC4CCCO4)cc3)o2)c(OC)c1 (stereo not given),45*,5,28,-1
CCOC(=O)/C(=C\c1ccc([N+](=O)[O-])o1)NC(=O)c1ccccc1,0,68*,14,-1
O=C(Nc1ccc(F)cc1F)c1ccc(S(=O)(=O)N2CCCCC2)cc1,3,-6,10,0
CCCNC(=O)C[C@@H]1CC[C@@H]2[C@H](COC[C@H](O)CN2Cc2cccc(F)c2)O1,-6,x,x,x
Cc1nc(Cl)cc(N/N=C/c2ccc(O)cc2)n1,20,-8,0,1
CC(NC(=O)c1cccc(Cn2cc([N+](=O)[O-])cn2)c1)c1ccc(C(C)(C)C)cc1 (stereo not given),-2,55*,5,-1
C=CCOc1nc(-c2ccccc2Cl)nc2ccccc12,-14,-1,-1,63*
O=C(C[C@@H]1C=C[C@H](NC(=O)CN2CCOCC2)[C@H](CO)O1)NCc1cccc(F)c1,2,x,x,x
N#Cc1ccc(OCC(=O)NCCCn2ccnc2)cc1,69*,x,x,x
CN1CCN(C(=O)C[C@@H]2CC[C@@H]3[C@H](COC[C@H](O)CN3CC3CC3)O2)CC1,-11,x,x,x
Cc1onc(-c2ccccc2Cl)c1C(=O)O/N=C(\N)c1ccccc1,-8,59*,6,1
Cc1[nH][nH]c(=O)c1C(c1ccc(-c2cccc(Cl)c2)o1)c1c(C)[nH][nH]c1=O,50*,5,26,0
COc1cc(OC)c(OC)cc1CN1CCCC(C(=O)c2ccccc2SC)C1 (stereo not given),-15,56*,9,1
COc1ccc(N2CCN(C(CNS(=O)(=O)c3cccs3)c3cccnc3)CC2)cc1 (stereo not given),x,43,16,0
O=C(N[C@@H]1CC[C@@H](CCNC(=O)C2CCOCC2)O[C@H]1CO)c1ccncc1,2,x,x,x
CCN(CC)S(=O)(=O)c1cccc(C(=O)N/N=C/c2ccc([N+](=O)[O-])o2)c1,1,56*,22,-1
NC(=O)C1CCN(C(=O)C(=O)c2cn(CC(=O)N3CCCCCC3)c3ccccc23)CC1,7,62*,19,-1
C=CCn1c(O)c(N=NC(=S)Nc2ccccc2F)c2ccccc21,-5,49,-10,0
O=C(NCC1CCCO1)c1cc(-c2ccccc2F)no1 (stereo not given),-11,-18,13,13*
O=C(N/N=C\c1ccc([N+](=O)[O-])o1)c1cncc(Br)c1,33,58*,-41,0
O=C(Nc1cccc(-c2cn3cccnc3n2)c1)c1ccc(Br)o1,5,71*,19,0
CO[C@@H](CN(C)S(=O)(=O)c1ccccc1)[C@H](C)CN(C(=O)Nc1ccccc1F)[C@H](C)CO,-6,x,x,x
CCOc1ccc(CCNC(=O)COC(=O)Cn2nc(C)c([N+](=O)[O-])c2C)cc1OCC,5,-10,30,13*
SMILES,ARNT-TACC3 inh,T cruzi repl,AI-2 QS modul,HIF act
CCc1ccc2nc(N(CCCN(C)C)C(=O)c3ccc(S(=O)(=O)N4CCCC4)cc3)sc2c1,x,37,16,-1
COC(=O)CNc1c(-c2ccccn2)nc2ccc(Br)cn12,62*,-5,25,3
COc1cc(C(=O)N/N=C(\c2ccccc2)c2ccccn2)cc(OC)c1OC,x,55*,2,64*
Cc1noc(C)c1NC(=O)N(C)C[C@@H]1OCCCC[C@@H](C)Oc2ccc(NC(=O)c3ccccc3)cc2C(=O)N([C@H](C)CO)C[C@@H]1C,-12,x,x,x
N#Cc1ccc(NC(=O)Nc2ccc(Oc3ccc(NC(=O)Nc4ccc(C#N)cc4)cc3)cc2)cc1,-3,61*,14,1
O=C(COc1ccc(Br)cc1Cl)NC1CCN(Cc2ccccc2)CC1,1,61*,11,0
C[C@H](CO)N1C[C@H](C)[C@H](CN(C)C)Oc2ccc(NC(=O)Nc3cccc4ccccc34)cc2C1=O,6,x,x,x

# Screening data as filed in PubChem BioAssay.
